Experimental findings from ChEMBL document CHEMBL4321878, “Stereoselective Activity of 1-Propargyl-4-styrylpiperidine-like Analogues That Can Discriminate between Monoamine Oxidase Isoforms A and B” (J Med Chem, 2020) are described below.

Activity calls are given as the source filed them. No cut-off for these calls is given here.

The target of data set [1] is T1, Amine oxidase [flavin-containing] A (Homo sapiens, UniProt P21397).
T1 sequence (P21397 whole entry): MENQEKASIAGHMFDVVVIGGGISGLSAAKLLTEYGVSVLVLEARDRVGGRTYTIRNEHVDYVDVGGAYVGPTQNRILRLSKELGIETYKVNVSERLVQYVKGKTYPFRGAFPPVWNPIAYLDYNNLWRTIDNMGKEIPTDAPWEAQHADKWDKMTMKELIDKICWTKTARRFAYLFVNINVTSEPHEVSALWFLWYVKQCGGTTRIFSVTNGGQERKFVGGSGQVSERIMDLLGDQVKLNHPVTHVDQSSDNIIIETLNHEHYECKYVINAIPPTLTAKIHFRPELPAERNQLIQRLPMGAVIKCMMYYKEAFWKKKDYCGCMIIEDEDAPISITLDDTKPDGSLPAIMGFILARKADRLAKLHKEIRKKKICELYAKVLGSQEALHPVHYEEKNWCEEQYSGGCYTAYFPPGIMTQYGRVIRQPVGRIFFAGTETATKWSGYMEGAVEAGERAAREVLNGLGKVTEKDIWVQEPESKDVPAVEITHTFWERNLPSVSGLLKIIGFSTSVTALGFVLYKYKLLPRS
Conditions: 20 min.

Data set [2] relates to SH-SY5Y. Description: Cytotoxicity against human SH-SY5Y cells assessed as reduction in cell viability at 5 to 10 uM measured after 24 hrs by MTS assay. The data set is classed as cell-based. Summed up: (§1)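 SH-SY5Y human neuroblastoma cells grown in Advanced DMEM with 10% FBS at 37 °C, 5% CO2, and switched to serum-depleted medium before treatment. Compounds (20 mM DMSO stocks) were applied at 5, 10 or 50 μM for 24 h. Viability read by MTS assay.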
A general note: Formazan colour is commonly taken as a measure of viable cells.

Data set [3] can be described thus: Cytotoxicity against human SH-SY5Y cells assessed as cell viability at 50 uM measured after 24 hrs by MTS assay relative to control. The data set is classed as cell-based. Conditions: read-out: Activity. In short, it runs like this: as §1
Data set [4] relates to SH-SY5Y. Description: Neuroprotective activity against 6-OHDA-induced toxicity in human SH-SY5Y cells assessed as LDH release at 5 uM pretreated for 30 mins followed by 6-OHDA challenge and measured after 24 hrs by cytotox-onetm homogeneous membrane integrity assay (reference value: 135%). The data set is classed as functional. On the technique in general: LDH leaks from cells whose membrane has failed.

The nature of data set [5]: Solubility of the compound in pH 7.4 sodium phosphate buffer at >100 uM. The class given is physicochemical.
The nature of data set [6]: Photoisomerization of the compound in D2O incubated for 7 days under sunlight by NMR analysis.
In data set [7] the test system is Mus musculus. Description: Antianxiety activity in Swiss mouse assessed as increase in open arm entries at 1 mg/kg, ip measured after 30 mins and monitored for 5 mins by elevated plus maze test relative to control. The data set is classed as functional.
Data set [8] deals with Mus musculus. Description: Antianxiety activity in Swiss mouse assessed as increase in time spent in open arm entries at 1 mg/kg, ip measured after 30 mins and monitored for 5 mins by elevated plus maze test relative to control. The data set is classed as functional.
Data set [9] concerns Mus musculus. Nature of the data set: Ex vivo inhibition of MAOB in ip dosed Swiss mouse brain homogenates measured after 30 mins using benzylamine as substrate by amplex red reagent-based horseradish peroxidase-coupled fluorescence assay. The class given is functional.
In data set [10] the test system is Mus musculus. Description: Reversal of haloperidol-induced catalepsy in Swiss mouse at 0.3 mg/kg, ip pretreated for 15 mins followed by haloperidol challenge and measured up to 90 mins. The data set is classed as functional, organism-based.
For data set [11], the system named is Mus musculus. Nature of the data set: Antidepressant-like activity in Swiss mouse assessed as reduction in immobility time at 3 to 10 mg/kg, ip administered as single dose for 30 mins prior to testing measured for last 4 mins of 6 mins test by tail suspension test. The class given is functional, organism-based.
Data set [12] relates to Mus musculus. Nature of the data set: Antianxiety activity in Swiss mouse assessed as number of total arm entries at 10 mg/kg, ip measured after 30 mins and monitored for 5 mins by elevated plus maze test. The class given is functional. Summed up: (§2)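 Adult male Swiss mice (25–30 g), given hydrochloride salts in 0.9% saline ip 30 min before the elevated plus maze; control mice received saline, with diazepam 1 mg/kg ip as reference. Scored arm entries, open-arm parameters and time in centre. Mice were used once, randomly assigned, and scored by blinded observers between 10:00 and 14:00 h.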

Data set [13] has as its system Mus musculus. Description: Antianxiety activity in Swiss mouse assessed as proportion of time spent in centre at 10 mg/kg, ip measured after 30 mins and monitored for 5 mins by elevated plus maze test relative to control. The class given is functional. Summed up:
as §2

The test system of data set [14] is Mus musculus. Nature of the data set: Effect on spontaneous locomotor activity in Swiss mouse assessed as change in number of light beam crossings at 10 mg/kg, ip measured after 30 mins and monitored for 5 mins. The conditions noted are these: in vivo. The data set is classed as ADME, organism-based.
The subject of data set [15] is SH-SY5Y. Nature of the data set: Neuroprotective activity against 6-OHDA-induced toxicity in human SH-SY5Y cells assessed as reduction in propidium iodide positive cells at 5 uM pretreated for 30 mins followed by 6-OHDA challenge and measured after 24 hrs by propidium iodide staining-based flow cytometric analysis relative to 6-OHDA. The class given is functional. Summed up: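 SH-SY5Y cells were grown in Advanced DMEM with 10% FBS at 37 °C, 5% CO2 to 80% confluence, then switched to serum-depleted medium. Compound (5 μM, from a 20 mM DMSO stock) was added 30 min before 6-OHDA (100 μM). After 24 h, PI staining was read by flow cytometry. Runs were n ≥ 2, each in duplicate, with one-way ANOVA and Bonferroni.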
(In general: Flow cytometry measures light scatter and fluorescence of single cells or particles in a stream.)

Data set [16] has as its target T1, Amine oxidase [flavin-containing] A. Nature of the data set: Irreversible inhibition of recombinant human MAOA expressed in Pichia pastoris at 100 uM measured immediately by UV-vis spectrophotometric analysis relative to control.
Data set [17] relates to Mus musculus. Nature of the data set: Antidepressant-like activity in Swiss mouse assessed as reduction in immobility time at 30 mg/kg, ip administered as single dose for 30 mins prior to testing measured for last 4 mins of 6 mins test by tail suspension test. The data set is classed as functional, organism-based.
A short description of data set [18]: Apparent permeability across absorptive direction in Sprague-Dawley rat ileum at 50 uM measured after 20 mins LC-MS/MS analysis. The class given is ADME, tissue-based.

The term inhibition denotes the change of the read-out against control, counted positive when it falls. The Papp A→B is how fast a substance crosses the layer from the apical side.

For `C#CCN1CCC(/C=C\c2ccc(C(F)(F)F)cc2)CC1`, the activity at 100 µM in data set [1] is 80.1%.
On to `C#CCN1CCCC(CCc2ccc(F)cc2)C1` (racemic), for which, in [1], the activity at 100 µM was found to be 93.1%.
Turning to `C#CCN1CCC(/C=C/c2ccc(F)cc2)CC1.Cl`, the results for the Activity result in the data set with SH-SY5Y [2] and in the data set with SH-SY5Y [4] were “Non-Toxic” and 76%, respectively. Further, the viability at 24 h, 50 µM in [3] was above 80%.
Regarding `C#CCN1CCC(/C=C/c2ccc(C(N)=O)cc2)CC1`, the activity at 100 µM in data set [1] amounted to 64.8%.
Consider `C#CCN1CCC(/C=C/c2ccc(C(C)C)cc2)CC1`, for which the solubility entry in data set [5] was “Insoluble”.
For `C#CCN1CCC(/C=C/c2ccc(C(F)(F)F)cc2)CC1` [listing 1 of 2 here], in [6], the Drug metabolism result was “Metabolite not detected”.
Take `CN1C(=O)CN=C(c2ccccc2)c2cc(Cl)ccc21` [DIAZEPAM]: the “fold change (FC)” value with Mus musculus [7] was 2.1; with Mus musculus [8] it was 2.4.
Turning to `C#CCN1CCC(CCc2ccc(O)cc2)CC1`, the activity at 100 µM in [1] came out at 67.7%.
Consider `C#CCN1CCC(CCc2ccc(C(F)(F)F)cc2)CC1` [listing 1 of 2 here], for which, in [6], the Drug metabolism result is “Metabolite not detected”. Besides, in the data set on Mus musculus [9], the inhibition result is “Dose-dependent effect”. For the same compound, the Activity entry with Mus musculus [10] was “inactive”.
As for `C#CCN1CCC(CCc2ccc(F)cc2)CC1`, in data set [1], the activity at 100 µM was 76.9%.
As to `C#CCN1CCC(/C=C\c2ccccc2)CC1.Cl`, the Activity result in the data set with SH-SY5Y [2] is given as “Non-Toxic”. The viability at 24 h, 50 µM in data set [3] is above 80%. Besides, in the data set with Mus musculus [11], the Activity result is “inactive”.
For `C#CCN1CCC(/C=C/c2ccc(C)cc2)CC1`, the activity at 100 µM in [1] stood at 57.3%.
In the case of `C#CCN1CCC(/C=C/c2ccc(C#N)cc2)CC1`, the solubility entry in data set [5] is “Insoluble”.
In the case of `C#CCN1CCC(/C=C/c2ccc(OC)cc2)CC1`, in [1], the activity at 100 µM is 56.1%.
Take `C#CCN1CCC(/C=C\c2ccc(Cl)cc2)CC1`: the solubility result in [5] was “Insoluble”.
For `C#CCN1CCC(/C=C\c2ccc(F)cc2)CC1.Cl`, the Activity entry in the data set with SH-SY5Y [2] is given as “Non-Toxic”; in the data set with Mus musculus [12], 9.7; with Mus musculus [13], 13.4%; in the data set on Mus musculus [14], “Toxic”. In addition, the viability at 24 h, 50 µM in [3] was above 80%. Moreover, the Activity result in the data set on Mus musculus [11] was “Active”.
For the compound `C#CCN1CCC(CCc2ccc(C#N)cc2)CC1.Cl`, the Activity entry in the data set on SH-SY5Y [2] is “Non-Toxic”; with SH-SY5Y [4], 82%. In data set [3], the viability at 24 h, 50 µM is above 80%.
Take `C#CCN1CCC(/C=C/c2ccc(S(C)(=O)=O)cc2)CC1`: the activity at 100 µM in [1] turned out to be 68.7%.
Turning to `C#CCN1CCC(/C=C/c2ccc(C(F)(F)F)cc2)CC1` [listing 2 of 2 here], in data set [1], the activity at 100 µM was found to be 64.9%.
Take `C#CCN1CCC(/C=C/c2ccc(Br)cc2)CC1`: the activity at 100 µM in data set [1] was 54.5%.
As for `C#CCN1CCCC(/C=C/c2cc(F)c(F)cc2F)C1` (racemic), the activity at 100 µM in data set [1] turned out to be 102%.
With `C#CCN1CCC(CCc2ccc(C)cc2)CC1`, the activity at 100 µM in [1] came out at 68.1%.
With `C#CCN1CCC(CCc2ccc(C(C)C)cc2)CC1.Cl`, the Activity entry in the data set with SH-SY5Y [2] was “Non-Toxic”; in the data set with SH-SY5Y [4] it was 82%. Moreover, in data set [3], the viability at 24 h, 50 µM is above 80%. The “fold change (FC)” value with SH-SY5Y [15] stood at 0.68.
For the compound `C#CCN(C)CCCOc1ccc(Cl)cc1Cl` [CLORGILINE], the inhibition at 100 µM in data set [16] was 100%.
In the case of `C#CCN1CCC(/C=C\c2ccc(C)cc2)CC1`, the activity at 100 µM in data set [1] stood at 62.2%.
The same measure, in the same setting: the same measure for `C#CCN1CCCC(CCc2cc(F)c(F)cc2F)C1` (racemic): 86%; for `C#CCN1CCC(/C=C\c2ccc(C(N)=O)cc2)CC1`: 89.5%.
As for `CN(C)CCCN1c2ccccc2CCc2ccccc21`, the Activity result in the data set on Mus musculus [17] was “Active”.
Take `COCCc1ccc(OCC(O)CNC(C)C)cc1` (stereo unspecified) [METOPROLOL]: in data set [18], the Papp A→B at 20 min, 50 µM is 14 ×10⁻⁶ cm/s.
In the case of `C#CCN1CCC(CCc2ccc(Cl)cc2)CC1`, in [1], the activity at 100 µM worked out at 67.7%.
As for `C#CCN1CCC(CCc2ccccc2)CC1`, the solubility result in data set [5] is recorded as “Insoluble”.
Consider `C#CCN1CCC(CCc2ccc(OC)cc2)CC1`, for which the activity at 100 µM in [1] amounted to 62.2%.
Same read-out and setting: the same measure for `C#CCN1CCCC(/C=C/c2ccc(F)cc2)C1` (racemic): 91%; for `C#CCN1CCC(/C=C\c2ccc(S(C)(=O)=O)cc2)CC1`: 70.6%.
Still for that read-out and setting: for `C#CCN1CCC(CCc2ccc(C(F)(F)F)cc2)CC1` [listing 2 of 2 here] the value was 62.3%; for `C#CCN1CCC(CCc2cc(F)c(F)cc2F)CC1`, 65.6%; for `C#CCN1CCC(CCc2cccc(C(F)(F)F)c2)CC1`, 71.6%.
On the same count and under the same terms, for `C#CCN1CCC(CCc2ccc(C(N)=O)cc2)CC1` the value was 75.1%.
Take `C#CCN1CCC(CCc2ccc(C(C)C)cc2)CC1`: the solubility result in data set [5] is given as “Insoluble”.
